# ChEMBL document CHEMBL2086252, “Syntheses and evaluation of anticonvulsant activity of novel branched alkyl carbamates” (J Med Chem, 2012)
# The source made the active and inactive calls. The calls are words filed in the database; no cut-off is given here.
# Tests used:
# [1] = Neurotoxicity in ip dosed albino CF1 mouse assessed as minimal motor impairment by rotarod test; type: toxicity, organism-based; conditions: in vivo
# Method in brief: (§1)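 Quantitative testing: rats dosed orally or ip in MES and scMet tests, and mice dosed ip, including the 6 Hz (32 mA) psychomotor seizure test. ED50 and TD50 were reported in mg/kg with ranges in parentheses. Protective index was calculated as TD50/ED50.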
# [2] = test system: Mus musculus; test: Neurotoxicity in albino CF1 mouse assessed as minimal motor impairment at 300 mg/kg, ip after 0.5 hrs by rotarod test; type: toxicity, organism-based; parameters: dose 300 mg/kg, route intraperitoneal; conditions: in vivo
# Method in brief: (§2)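 Mice dosed ip at 30, 100 or 300 mg/kg, then tested 0.5 h and 4 h after administration in the MES or scMet test. Protection was recorded as animals protected over animals tested. Neurotoxicity was recorded as motor impairment or sedation, as animals affected over animals tested.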
# [3] = test system: Rattus norvegicus; test: Neurotoxicity in pilocarpine-induced status epilepticus Sprague-Dawley albino rat model assessed as minimal motor impairment at 30 mg/kg, ip after 0.5 hrs by rotarod test; type: toxicity, organism-based; parameters: dose 30 mg/kg, route intraperitoneal; conditions: in vivo
# Method in brief: (§3)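 Rat pilocarpine status epilepticus model: test carbamate given at 0 or 30 min after the first observed Racine stage 3 motor seizure, which marks SE onset. Neurotoxicity was scored within the same model.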
# [4] = test system: Rattus norvegicus; test: Anticonvulsant activity in po dosed Sprague-Dawley albino rat assessed as protection against maximal electroshock-induced seizures; type: functional; method in brief: as §1
# [5] = test system: Mus musculus; test: Protective index, ratio of TD50 for ip dosed albino CF1 mouse by rotarod test to ED50 for ip dosed albino CF1 mouse by maximal electroshock seizures test; type: functional
# Method in brief: (§4)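 Protective index calculated as TD50/ED50, with TD50 and ED50 taken from the same species and dosing route.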
# [6] = test system: Mus musculus; test: Anticonvulsant activity in ip dosed albino CF1 mouse assessed as protection against maximal electroshock-induced seizures; type: functional; method in brief: as §1
# [7] = test system: Mus musculus; test: Anticonvulsant activity in albino CF1 mouse assessed as protection against maximal electroshock-induced seizures at 300 mg/kg, ip after 0.5 hrs; type: functional, organism-based; parameters: dose 300 mg/kg; method in brief: as §2
# [8] = test system: Rattus norvegicus; test: Neurotoxicity in pilocarpine-induced status epilepticus Sprague-Dawley albino rat model assessed as minimal motor impairment at 100 mg/kg, ip after 4 hrs by rotarod test; type: toxicity, organism-based; parameters: dose 100 mg/kg, route intraperitoneal; conditions: in vivo
# [9] = test system: Mus musculus; test: Protective index, ratio of TD50 for ip dosed albino CF1 mouse by rotarod test to ED50 for ip dosed albino CF1 mouse by 6 Hz psychomotor seizure test; type: functional; method in brief: as §4
# [10] = test system: Mus musculus; test: Anticonvulsant activity in albino CF1 mouse assessed as protection against maximal electroshock-induced seizures at 100 mg/kg, ip after 0.5 hrs; type: functional, organism-based; parameters: dose 100 mg/kg; method in brief: as §2
# [11] = test system: Rattus norvegicus; test: Anticonvulsant activity in Sprague-Dawley albino rat assessed as protection against pilocarpine-induced status epilepticus at 130 mg/kg, ip administered 0 and 30 mins after status epilepticus onset
# [12] = test system: Rattus norvegicus; test: Neurotoxicity in pilocarpine-induced status epilepticus Sprague-Dawley albino rat model assessed as minimal motor impairment at 300 mg/kg, ip after 0.25 hr by rotarod test; type: toxicity, organism-based; parameters: dose 300 mg/kg, route intraperitoneal; conditions: in vivo; method in brief: as §3
# [13] = test system: Rattus norvegicus; test: Neurotoxicity in pilocarpine-induced status epilepticus Sprague-Dawley albino rat model assessed as minimal motor impairment at 30 mg/kg, ip after 0.25 hr by rotarod test; type: toxicity, organism-based; parameters: dose 30 mg/kg, route intraperitoneal; conditions: in vivo; method in brief: as §3
# [14] = test system: Rattus norvegicus; test: Neurotoxicity in pilocarpine-induced status epilepticus Sprague-Dawley albino rat model assessed as minimal motor impairment at 100 mg/kg, ip after 0.5 hrs by rotarod test; type: toxicity, organism-based; parameters: dose 100 mg/kg, route intraperitoneal; conditions: in vivo
# [15] = Neurotoxicity in ip dosed Sprague-Dawley albino rat assessed as minimal motor impairment by rotarod test; type: toxicity, organism-based; conditions: in vivo; method in brief: as §1
# [16] = test system: Rattus norvegicus; test: Protective index, ratio of TD50 for ip dosed Sprague-Dawley albino rat by rotarod test to ED50 for ip dosed Sprague-Dawley albino rat by subcutaneous metrazol seizures test; type: functional; method in brief: as §4
# [17] = test system: Mus musculus; test: Anticonvulsant activity in albino CF1 mouse assessed as protection against maximal electroshock-induced seizures at 30 mg/kg, ip after 4 hrs; type: functional, organism-based; parameters: dose 30 mg/kg; method in brief: as §2
# [18] = test system: Rattus norvegicus; test: Anticonvulsant activity in ip dosed Sprague-Dawley albino rat assessed as protection against subcutaneous metrazol-induced seizures; type: functional; method in brief: as §1
# [19] = test system: Rattus norvegicus; test: Ratio of ED50 for po dosed Sprague-Dawley albino rat to ED50 for ip dosed Sprague-Dawley albino rat by maximal electroshock-induced seizure test; type: functional
# [20] = test system: Rattus norvegicus; test: Protective index, ratio of TD50 for ip dosed Sprague-Dawley albino rat by rotarod test to ED50 for ip dosed Sprague-Dawley albino rat by maximal electroshock seizures test; type: functional; method in brief: as §4
# [21] = test system: Rattus norvegicus; test: Neurotoxicity in pilocarpine-induced status epilepticus Sprague-Dawley albino rat model assessed as minimal motor impairment at 30 mg/kg, ip after 4 hrs by rotarod test; type: toxicity, organism-based; parameters: dose 30 mg/kg, route intraperitoneal; conditions: in vivo; method in brief: as §3
# [22] = test system: Mus musculus; test: Anticonvulsant activity in albino CF1 mouse assessed as protection against maximal electroshock-induced seizures at 300 mg/kg, ip after 4 hrs; type: functional, organism-based; parameters: dose 300 mg/kg; method in brief: as §2
# [23] = test system: Mus musculus; test: Anticonvulsant activity in albino CF1 mouse assessed as protection against subcutaneous metrazol-induced seizures at 300 mg/kg, ip after 0.5 hrs; type: functional, organism-based; parameters: dose 300 mg/kg; method in brief: as §2
# [24] = test system: Rattus norvegicus; test: Neurotoxicity in pilocarpine-induced status epilepticus Sprague-Dawley albino rat model assessed as minimal motor impairment at 30 mg/kg, ip after 2 hrs by rotarod test; type: toxicity, organism-based; parameters: dose 30 mg/kg, route intraperitoneal; conditions: in vivo; method in brief: as §3
# [25] = test system: Rattus norvegicus; test: Anticonvulsant activity in Sprague-Dawley albino rat assessed as protection against maximal electroshock-induced seizures at 30 mg/kg, po after 2 hrs; type: functional, organism-based; parameters: dose 30 mg/kg
# Method in brief: (§5)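 Rats dosed orally. Anti-MES protection was scored as animals protected over animals tested at each time after dosing. Neurotoxicity was scored as motor impairment or sedation, as animals affected over animals tested.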
# [26] = Neurotoxicity in po dosed Sprague-Dawley albino rat assessed as minimal motor impairment by rotarod test; type: toxicity, organism-based; conditions: in vivo
# Method in brief: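 Rats dosed orally; 4 rats per time point after dosing. Neurotoxicity was scored as motor impairment or sedation and reported as number of animals affected over number tested.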
# [27] = test system: Mus musculus; test: Neurotoxicity in albino CF1 mouse assessed as minimal motor impairment at 100 mg/kg, ip after 4 hrs by rotarod test; type: toxicity, organism-based; parameters: dose 100 mg/kg, route intraperitoneal; conditions: in vivo; method in brief: as §2
# [28] = test system: Mus musculus; test: Anticonvulsant activity in albino CF1 mouse assessed as protection against subcutaneous metrazol-induced seizures at 100 mg/kg, ip after 4 hrs; type: functional, organism-based; parameters: dose 100 mg/kg; method in brief: as §2
# [29] = test system: Rattus norvegicus; test: Anticonvulsant activity in po dosed Sprague-Dawley albino rat assessed as protection against subcutaneous metrazol-induced seizures; type: functional; method in brief: as §1
# [30] = test system: Rattus norvegicus; test: Anticonvulsant activity in ip dosed Sprague-Dawley albino rat assessed as protection against maximal electroshock-induced seizures; type: functional; method in brief: as §1
# [31] = test system: Rattus norvegicus; test: Anticonvulsant activity in Sprague-Dawley albino rat assessed as protection against pilocarpine-induced status epilepticus at 65 mg/kg, ip; type: functional, organism-based; parameters: dose 65 mg/kg
# Method in brief: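 Pilocarpine status epilepticus model in rats. Number and severity of convulsive seizures were observed behaviourally.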
# [32] = test system: Mus musculus; test: Anticonvulsant activity in albino CF1 mouse assessed as protection against subcutaneous metrazol-induced seizures at 30 mg/kg, ip after 4 hrs; type: functional, organism-based; parameters: dose 30 mg/kg; method in brief: as §2
# [33] = test system: Rattus norvegicus; test: Neurotoxicity in pilocarpine-induced status epilepticus Sprague-Dawley albino rat model assessed as minimal motor impairment at 100 mg/kg, ip after 1 hr by rotarod test; type: toxicity, organism-based; parameters: dose 100 mg/kg, route intraperitoneal; conditions: in vivo
# [34] = test system: Rattus norvegicus; test: Anticonvulsant activity in Sprague-Dawley albino rat assessed as protection against maximal electroshock-induced seizures at 30 mg/kg, po after 4 hrs; type: functional, organism-based; parameters: dose 30 mg/kg; method in brief: as §5
# [35] = test system: Mus musculus; test: Anticonvulsant activity in albino CF1 mouse assessed as protection against maximal electroshock-induced seizures at 30 mg/kg, ip after 0.5 hrs; type: functional, organism-based; parameters: dose 30 mg/kg; method in brief: as §2
# [36] = test system: Rattus norvegicus; test: Anticonvulsant activity in Sprague-Dawley albino rat assessed as protection against maximal electroshock-induced seizures at 30 mg/kg, po after 1 hr; type: functional, organism-based; parameters: dose 30 mg/kg; method in brief: as §5
# [37] = test system: Mus musculus; test: Neurotoxicity in albino CF1 mouse assessed as minimal motor impairment at 300 mg/kg, ip after 4 hrs by rotarod test; type: toxicity, organism-based; parameters: dose 300 mg/kg, route intraperitoneal; conditions: in vivo; method in brief: as §2
structure (smiles),measurement,setting,value
CCC(COC(N)=O)C(C)C (racemic),TD50,[1],157 mg/kg
same,Activity,[2],Toxic
same,Activity,[3],Non-toxic
same,ED50,[4],64 mg/kg
same,Ratio TD50/ED50,[5],1.5
same,ED50,[6],103 mg/kg
same,Activity,[7],Active
same,Activity,[8],Non-toxic
same,Ratio TD50/ED50,[9],4.4
same,Activity,[10],inactive
same,Activity,[11],Active
same,Activity,[12],Toxic
same,Activity,[13],Non-toxic
same,Activity,[14],Toxic
same,TD50,[15],58 mg/kg
same,Ratio TD50/ED50,[16],1.3
same,Activity,[17],inactive
same,ED50,[18],19 mg/kg
same,Ratio ED50,[19],4
same,Ratio TD50/ED50,[20],3.6
same,Activity,[21],Non-toxic
same,Activity,[22],inactive
same,Activity,[23],Active
same,Activity,[24],Non-toxic
same,Activity,[25],inactive
same,TD50,[26],> 500 mg/kg
same,Activity,[27],Non-toxic
same,Activity,[28],inactive
same,ED50,[29],35 mg/kg
same,ED50,[30],16 mg/kg
same,Activity,[31],Active
same,Activity,[32],inactive
same,Activity,[33],Non-toxic
same,Activity,[34],inactive
same,Activity,[35],inactive
same,Activity,[36],inactive
same,Activity,[37],Non-toxic
